Laboratory results reported in paper PMC5114201 (Drugs in R&D, 2016).
Ends that are not written are not given here.

Columns and labels:
[1] = intravenously administered into rats; ref unpublished preclinical toxicological data; cited from earlier work
[2] = Urinalysis, phase I study; format: in vivo, human; conditions: healthy subjects, n = 4
Procedure, shortened: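 Healthy volunteers were randomized within each dose cohort to oral drug solution in sterile water (four subjects) or sterile-water placebo (two subjects). They fasted from midnight, were dosed at 08:00 and had no food for 2 h afterwards. Urinalysis was done before dosing and 24 h after. Dipstick-type read-outs were compared with normal ranges or indications.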

[3] = Vital signs after single oral dose, phase I study; format: in vivo, human; conditions: 24 h post dose, healthy subjects, mean ± SD, n = 4
Procedure, shortened: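 In cohorts of four drug and two placebo (sterile water) subjects, a single oral solution was taken at 08:00 after an overnight fast, followed by 200 ml water. Blood pressure, heart rate, pulse oximetry, temperature and breathing rate were recorded pre-dose and at 0.25–24 h post dose. Values were reported as mean ± SD (range) and compared against placebo.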

Safety and tolerability = format: in vivo, human; conditions: healthy subjects, 12-lead ECG at 1, 3, 6 and 12 h post dose, all cohorts
Procedure, shortened: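 Single-blind, randomized, placebo-controlled dose escalation in healthy adults. Each cohort of six had four on drug and two on sterile-water placebo. Drug was dissolved in sterile water and drunk standing, then 200 ml water, at 08:00 after fasting from midnight. A 12-lead ECG was taken pre-dose and at 1, 3, 6 and 12 h. Vital signs and clinical laboratory tests were also monitored.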

Caco-2 monolayer = conditions: cited from earlier work
[4] = 0.08 mg/kg single oral dose, 0 h pre dose (baseline)
[5] = 0.08 mg/kg single oral dose, 24 h post dose
[6] = 0.7 mg/kg single oral dose, 0 h pre dose (baseline)
[7] = 0.7 mg/kg single oral dose, 24 h post dose

- Urine bilirubin [2, 4]: Negative
- Urine glucose [2, 4]: Normal
- Urine haemoglobin [2, 4]: Negative
- Urine ketones [2, 4]: Negative
- Urine nitrite [2, 4]: Negative
- Urine protein [2, 4]: Negative
- Urine urobilinogen [2, 4]: Normal
- Urine bilirubin [2, 5]: Negative
- Urine glucose [2, 5]: Normal
- Urine haemoglobin [2, 5]: Negative
- Urine ketones [2, 5]: Negative
- Urine nitrite [2, 5]: Negative
- Urine protein [2, 5]: Negative
- Urine urobilinogen [2, 5]: Normal
- Urine bilirubin [2, 6]: Negative
- Urine glucose [2, 6]: normal
- Urine haemoglobin [2, 6]: Negative
- Urine ketones [2, 6]: Negative
- Urine nitrite [2, 6]: Negative
- Urine protein [2, 6]: Negative
- Urine urobilinogen [2, 6]: Normal
- Urine bilirubin [2, 7]: Negative
- Urine glucose [2, 7]: normal
- Urine haemoglobin [2, 7]: Negative
- Urine ketones [2, 7]: Negative
- Urine nitrite [2, 7]: Negative
- Urine protein [2, 7]: Negative
- Urine urobilinogen [2, 7]: Normal
Sequence: RVYIHPFHL [DAA-I, Des-aspartate-angiotensin I]
- Time to degradation by plasma enzymes [1]: 2 to 5 min
- Blood pressure, diastolic ([3]; 0.08 mg/kg single oral dose): 68 ± 5 mmHg
- Blood pressure, systolic ([3]; 0.08 mg/kg single oral dose): 120 ± 4 mmHg
- Blood pressure, diastolic ([3]; 0.7 mg/kg single oral dose): 67 ± 7 mmHg
- Blood pressure, systolic ([3]; 0.7 mg/kg single oral dose): 114 ± 7 mmHg
- ECGs (Safety and tolerability): normal
- Transport across Caco-2 monolayer (Caco-2 monolayer): cross the Caco-2 monolayer via passive diffusion
